Laboratory results reported in ChEMBL document CHEMBL4689842, “EUbOPEN Chemogenomics Library wave 1” (2021).

System: U2OS
Experiment: Multiplex assay against U2OS
Type: toxicity, cell-based
Settings: human
Procedure, shortened: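 Four dyes were applied at seeding to live cells: Hoechst33342, BioTracker Green Microtubule Cytoskeleton Dye, MitoTracker Red and Annexin V Alexa Fluor 680. Imaging after compound addition used a CQ1 microscope at 37°C and 5% CO2. CellPathfinder machine-learning gating then sorted cells into Hoechst high-intensity objects or normal cells, normal cells into healthy, pyknosed or fragmented nuclei, and pyknosed cells into mitotic or apoptotic, with tubulin, mitochondrial-mass and membrane-permeability phenotypes given as per cents of healthy-nucleus cells.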

[1] = 12 h, 1 µM, compound concentration 1 uM, replicate 1
[2] = 12 h, 1 µM, compound concentration 1 uM, replicate 2
[3] = 12 h, 10 µM, compound concentration 10 uM, replicate 1
[4] = 12 h, 10 µM, compound concentration 10 uM, replicate 2
[5] = 24 h, 1 µM, compound concentration 1 uM, replicate 1
[6] = 24 h, 1 µM, compound concentration 1 uM, replicate 2
[7] = 24 h, 10 µM, compound concentration 10 uM, replicate 1
[8] = 24 h, 10 µM, compound concentration 10 uM, replicate 2

## Cc1cn(-c2cc(NC(=O)c3ccc4c(c3)CN(c3cncnc3)C[C@@H]4C)cc(C(F)(F)F)c2)cn1
[1]
  Population Apoptotic (%): 56%
  Population Healthy Nuclei (%): 81%
  Population Hoechst High Intensity Objects (%): 7%
  Population Membrane Permeable-Phenotype (%): 6%
  Population Mitochondria Different-Phenotype (%): 23%
  Population Mitotic Cells (%): 43%
  Population Normal (%): 92%
  Population Pyknosed Nuclei (%): 11%
  Population Tubulin-Different-Phenotype (%): 33%
  Total Cell Count: 149
[2]
  Population Apoptotic (%): 0%
  Population Fragmented Nuclei (%): 7%
  Population Healthy Nuclei (%): 86%
  Population Hoechst High Intensity Objects (%): 16%
  Population Membrane Permeable-Phenotype (%): 11%
  Population Mitochondria Different-Phenotype (%): 30%
  Population Mitotic Cells (%): 100%
  Population Normal (%): 83%
  Population Pyknosed Nuclei (%): 6%
  Population Tubulin-Different-Phenotype (%): 19%
  Total Cell Count: 116
[3]
  Population Apoptotic (%): 33%
  Population Fragmented Nuclei (%): 7%
  Population Healthy Nuclei (%): 84%
  Population Hoechst High Intensity Objects (%): 3%
  Population Membrane Permeable-Phenotype (%): 40%
  Population Mitochondria Different-Phenotype (%): 17%
  Population Mitotic Cells (%): 66%
  Population Normal (%): 96%
  Population Pyknosed Nuclei (%): 7%
  Population Tubulin-Different-Phenotype (%): 16%
  Total Cell Count: 198
[4]
  Population Apoptotic (%): 66%
  Population Fragmented Nuclei (%): 10%
  Population Healthy Nuclei (%): 87%
  Population Hoechst High Intensity Objects (%): 15%
  Population Membrane Permeable-Phenotype (%): 24%
  Population Mitochondria Different-Phenotype (%): 26%
  Population Mitotic Cells (%): 33%
  Population Normal (%): 84%
  Population Pyknosed Nuclei (%): 3%
  Population Tubulin-Different-Phenotype (%): 17%
  Total Cell Count: 118
[5]
  Population Apoptotic (%): 45%
  Population Fragmented Nuclei (%): 6%
  Population Healthy Nuclei (%): 83%
  Population Hoechst High Intensity Objects (%): 3%
  Population Membrane Permeable-Phenotype (%): 6%
  Population Mitotic Cells (%): 55%
  Population Normal (%): 96%
  Population Pyknosed Nuclei (%): 9%
  Population Tubulin-Different-Phenotype (%): 42%
  Total Cell Count: 210
[6]
  Population Apoptotic (%): 42%
  Population Fragmented Nuclei (%): 9%
  Population Healthy Nuclei (%): 85%
  Population Hoechst High Intensity Objects (%): 6%
  Population Membrane Permeable-Phenotype (%): 12%
  Population Mitochondria Different-Phenotype (%): 26%
  Population Mitotic Cells (%): 57%
  Population Normal (%): 93%
  Population Pyknosed Nuclei (%): 5%
  Population Tubulin-Different-Phenotype (%): 34%
  Total Cell Count: 143
[7]
  Population Apoptotic (%): 42%
  Population Fragmented Nuclei (%): 6%
  Population Healthy Nuclei (%): 85%
  Population Hoechst High Intensity Objects (%): 4%
  Population Membrane Permeable-Phenotype (%): 28%
  Population Mitochondria Different-Phenotype (%): 14%
  Population Mitotic Cells (%): 57%
  Population Normal (%): 95%
  Population Pyknosed Nuclei (%): 7%
  Population Tubulin-Different-Phenotype (%): 12%
  Total Cell Count: 254
[8]
  Population Apoptotic (%): 22%
  Population Fragmented Nuclei (%): 8%
  Population Healthy Nuclei (%): 84%
  Population Hoechst High Intensity Objects (%): 6%
  Population Membrane Permeable-Phenotype (%): 20%
  Population Mitochondria Different-Phenotype (%): 22%
  Population Mitotic Cells (%): 77%
  Population Normal (%): 93%
  Population Tubulin-Different-Phenotype (%): 10%
  Total Cell Count: 128
